What is called IC50 is the concentration that inhibits the measured activity by half.

In one experiment the test system is HT-29. Nature of the experiment: Cytotoxicity against human HT-29 cells after 96 hrs by MTT assay. Type of experiment: functional, cell-based. The settings on record: HT-29, 96 h. A digest of the protocol:
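HT-29 cells in RPMI-1640 with 10% newborn calf serum, 37 °C, 5% CO2. Seeded at 5 × 10^3 cells/well and grown 24 h, then given fresh medium with graded compound concentrations for 96 h. MTT (5 mg/mL stock) added for 1–2 h at 37 °C. Formazan dissolved in DMSO and read at 570 nm; viability taken as absorbance fraction of untreated wells. Run in triplicate, mean ± SD.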
(Tetrazolium assays rely on reduction of a dye to a coloured formazan, in cell work by metabolically active cells.)
Compound `COc1cc2c3c(c1O)-c1c(cc(OC)c(OC)c1OC)CC[C@@H]3N(C)CC2=O` registered an IC50 of 22.5 µM. The same measure, in the same setting: to `COc1cc2c(cc1O)[C@H](CCc1cc(OC)c(OC)c(OC)c1)N(C(=O)C(F)(F)F)CC2` belongs above 50 µM; to `COc1cc2c3c(c1O)-c1c(cc(OC)c(OC)c1OC)CC[C@@H]3N(S(C)(=O)=O)CC2`, 7.95 µM; to `COc1cc2c3c(c1O)-c1c(cc(OC)c(OC)c1OC)CC[C@@H]3N(S(=O)(=O)C(F)(F)F)CC2`, 10.4 µM.

`COc1cc2c3c(c1O)-c1c(cc(OC)c(OC)c1OC)CC[C@@H]3N(C(C)=O)CC2` returned an IC50 of 13.3 µM. Still for that read-out and setting: to `COc1cc2c3c(c1O)-c1c(cc(OC)c(OC)c1OC)CC[C@@H]3N(C(=O)C(F)(F)F)CC2` belongs 6.45 µM.

With `COC1=C[C@@]23CCN(S(C)(=O)=O)[C@@H](CCc4cc(OC)c(OC)c(OC)c42)C3=CC1=O`, the IC50 is above 50 µM.

In the case of `COC1=C[C@@]23CCN(S(=O)(=O)C(F)(F)F)[C@@H](CCc4cc(OC)c(OC)c(OC)c42)C3=CC1=O`, the midpoint of inhibition, the IC50, lay at 15.7 µM. The same measure, in the same setting: then `COC1=C[C@@]23CCN(S(=O)(=O)c4ccc(C)cc4)[C@@H](CCc4cc(OC)c(OC)c(OC)c42)C3=CC1=O`, with 42.7 µM; and `COC1=C[C@@]23CCN(C(C)=O)[C@@H](CCc4cc(OC)c(OC)c(OC)c42)C3=CC1=O`, with 37.8 µM; and `COC1=C[C@@]23CCN(C(=O)C(F)(F)F)[C@@H](CCc4cc(OC)c(OC)c(OC)c42)C3=CC1=O`, with above 50 µM. Still for that read-out and setting: to `COc1cc2c(cc1O)[C@@H]1CCc3cc(OC)c(OC)c(OC)c3[C@H]2CN1S(C)(=O)=O` belongs 11.6 µM; to `COc1cc2c(cc1O)[C@@H]1CCc3cc(OC)c(OC)c(OC)c3[C@H]2CN1S(=O)(=O)c1ccc(C)cc1`, 10.8 µM; to `COc1cc2c(cc1O)[C@@H]1CCc3cc(OC)c(OC)c(OC)c3[C@H]2CN1C(C)=O`, above 50 µM. The same measure, in the same setting: then `COc1cc2c(cc1O)[C@@H]1CCc3cc(OC)c(OC)c(OC)c3[C@H]2CN1C(=O)C(F)(F)F`, with 27.8 µM; and `COc1cc2c(cc1OC(C)=O)[C@@H]1CCc3cc(OC)c(OC)c(OC)c3[C@H]2CN1C(=O)C(F)(F)F`, with 40.8 µM; and `COc1cc2c(c(OC)c1OC)[C@H]1CN(S(=O)(=O)c3ccc(C)cc3)[C@@H](CC2)C2=CC(=O)C(=O)C=C21`, with 6.6 µM. Compound `COc1cc2c(cc1O)[C@H]1CCc3cc(OC)c(OC)c(OC)c3[C@@H](C2)N1Cc1ccccc1` returned an IC50 of 9.1 µM. Still for that read-out and setting: to `COc1cc2c(cc1OC(C)=O)[C@H]1CCc3cc(OC)c(OC)c(OC)c3[C@@H](C2)N1Cc1ccccc1` belongs 21.7 µM; to `COc1cc2c(cc1OC)[C@H]1CCc3cc(OC)c(OC)c(OC)c3[C@@H](C2)N1C`, above 50 µM; to `COc1cc2c(cc1O)[C@H]1CCc3cc(OC)c(OC)c(OC)c3[C@@H](C2)N1C`, above 50 µM.

The compound `COc1cc2c(cc1OC(C)=O)[C@H]1CCc3cc(OC)c(OC)c(OC)c3[C@@H](C2)N1C` yielded an IC50 of 43.5 µM.

`COC1=CC2(C=C(OC)C1=O)CC[C@H]1c3c(cc(OC)c(O)c32)CCN1S(=O)(=O)C(F)(F)F`: the midpoint of inhibition, the IC50, lay at 46.5 µM. On the same count and under the same terms, to `COC1=CC2(C=C(OC)C1=O)CC[C@H]1c3c(cc(OC)c(O)c32)CCN1C(C)=O` belongs 45.9 µM; to `COC1=CC2(C=C(OC)C1=O)CC[C@H]1c3c(cc(OC)c(O)c32)CCN1C`, above 50 µM. The same measure, in the same setting: then `COc1cc2c3c(c1O)-c1c(cc(OC)c(OC)c1OC)CC[C@@H]3N(S(=O)(=O)C(F)(F)F)CC2=O`, with 1.16 µM.

In turn, `COc1cc2c(c(OC)c1OC)-c1c(OC(C)=O)c(OC)cc3c1[C@H](CC2)N(C)CC3=O` displayed an IC50 of 27.2 µM. This IC50 is about 23-fold higher than that of the compound before. Still for that read-out and setting: to `COc1cc2c(c(OC)c1OC)-c1c(OC(=O)Oc3ccccc3)c(OC)cc3c1[C@H](CC2)N(C)CC3=O` belongs 30.8 µM; to `COc1cc2c3c(c1O)-c1c(cc(OC)c(OC)c1OC)CC[C@@H]3N(S(C)(=O)=O)C(O)C2=O` (some centres undefined), above 50 µM. Same read-out and setting: to `COc1cc2c3c(c1O)-c1c(cc(OC)c(OC)c1OC)CC[C@@H]3N(C(=O)C(F)(F)F)C=C2` belongs 0.684 µM; to `COc1cc2c(c(OC)c1OC)-c1c(OC(C)=O)c(OC)cc3c1[C@H](CC2)N(C(=O)C(F)(F)F)C=C3`, 1.25 µM. On the same count and under the same terms, to `COc1cc2c(c(OC)c1OC)-c1c(OS(=O)(=O)C(F)(F)F)c(OC)cc3c1C(=CC2)N(S(=O)(=O)C(F)(F)F)C=C3` belongs 10.1 µM. `COc1cc2ccnc3c2c(c1O)-c1c(cc(OC)c(OC)c1OC)CC3` returned an IC50 of 0.179 µM. In the case of `COc1cc2c(c(OC)c1OC)-c1c(OC(C)=O)c(OC)cc3ccnc(c13)CC2`, the IC50 turned out to be 0.189 µM. On the same count and under the same terms, to `COc1cc2c(c(OC)c1OC)-c1c(OC(=O)C3CCCCC3)c(OC)cc3ccnc(c13)CC2` belongs 0.99 µM; to `COc1cc2c(c(OC)c1OC)-c1c(OC(=O)c3ccccc3)c(OC)cc3ccnc(c13)CC2`, 2.56 µM; to `COC(=O)Oc1c(OC)cc2ccnc3c2c1-c1c(cc(OC)c(OC)c1OC)CC3`, 0.182 µM. Same read-out and setting: to `COc1cc2c(c(OC)c1OC)-c1c(OC(=O)OCC(Cl)(Cl)Cl)c(OC)cc3ccnc(c13)CC2` belongs 0.229 µM; to `COc1cc2c(c(OC)c1OC)-c1c(OC(=O)Oc3ccccc3)c(OC)cc3ccnc(c13)CC2`, 0.132 µM. `COc1cc2c(c(OC)c1OC)-c1c(OC(=S)n3ccnc3)c(OC)cc3ccnc(c13)CC2` registered an IC50 of 0.293 µM. Same read-out and setting: then `COc1cc2c(c(OC)c1OC)-c1c(OS(C)(=O)=O)c(OC)cc3ccnc(c13)CC2`, with 24.4 µM; and `COc1cc2c(c(OC)c1OC)-c1c(OS(=O)(=O)C(F)(F)F)c(OC)cc3ccnc(c13)CC2`, with 24.6 µM; and `COC1=CC2=C3c4c(c(OC)cc5ccnc(c45)CC2)O[C@]3(OC)C1=O`, with 23.9 µM.

A further experiment has as its system HT-29. Nature of the experiment: Cytotoxicity against human HT-29 cells.
Conditions: not given
`COc1cc2c(c(OC)c1OC)-c1ccc(OC)c(=O)cc1[C@@H](NC(C)=O)CC2` [COLCHICINE]: the IC50 turned out to be 0.008 µM.

The values above are taken from ChEMBL document CHEMBL2029235, “Bio-inspired synthesis and biological evaluation of a colchicine-related compound library” (Bioorg Med Chem Lett, 2012).
